# Reference: PubChem BioAssay AID686939 (The Scripps Research Institute Molecular Screening Center, 2013)
# Hit rate of the full screen: of about 3,500 compounds, about 1,400 (40%) were called active. The set was probably picked from earlier hits. Only a sample is shown. Values without a mark were called inactive.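 Rule for the calls: active = activation above the solvent-only control well mean plus 3 SD, averaged across control plates (cut at about 5.2% in these data); inactive = the rest.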
# Test: nonselective transcriptional activators, VP16 reporter – cell-based, pG5luc, luminescence, high throughput, counter-screen for SMARCA2 (BRM) activator project (AID 686939)
# Settings: HEK293 GAL4-VP16 pG5luc reporter, luciferase luminescence; at 9.1 µM; stronger effect = higher value; scaled: DMSO wells 0%, SAHA wells 100%
# Method in brief: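 system = 293 cells carrying GAL4-VP16 plus UAS-luciferase reporter | input = 2,500 transfected 293 cells per well | doses = one dose, 9.1 µM nominal | incubation = 24 h exposure, 37 °C, 5% CO2, One-Glo 15 min RT | measured by = One-Glo luciferase luminescence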
row,SMILES,activation
1,CCCCc1ccc(NC(=S)N2CCCC(CO)C2)cc1 (stereo not drawn),10.3% (active)
2,Cn1c(-c2ccc(F)cc2)cc2onc(-c3ccccc3Cl)c2c1=O,9.37% (active)
3,Cc1ccc(NC(=O)C(=O)NCc2ccco2)c(C)c1,5.75% (active)
4,Cc1nc(N=C(N)N)nc2c(C)cccc12,0.25%
5,O=[N+]([O-])c1ccc2c(c1)Nc1nc3ccccc3nc1N2,10.8% (active)
6,COc1cccc(-c2nc3cc(C)ccc3o2)c1,3.74%
7,COc1ccc(C(CNC(=O)c2ccc(S(=O)(=O)Nc3ccccc3F)cc2)N(C)C)cc1 (stereo not drawn),-0.57%
8,O=C(Nc1cccc([N+](=O)[O-])c1)N1CCc2ccccc2C1,4.55%
9,Cc1ccc(C(=O)CSc2ccccc2C(=O)O)cc1,6.75% (active)
10,Cc1ccc(-c2c(C)n([O-])c3c([n+]2=O)CCC3)cc1,-0.96%
11,COc1ccc(C(=O)Nc2ccc3c(c2)OCO3)cc1OC,10.2% (active)
12,Cc1cccc(CSc2ccc(-c3cccs3)nn2)c1,3.46%
13,CCCCNC(=O)C1CCC(CNS(=O)(=O)c2ccc(NC(C)=O)cc2)CC1 (stereo not drawn),0.63%
14,Oc1cccc2ccc(/C=C/c3ccc(Br)s3)nc12,8.85% (active)
15,Cc1cccc(-n2c(O)c(C=Nc3ccccc3N)c(=O)[nH]c2=O)c1,6.14% (active)
16,Cc1ccccc1C1=N/C(=C/c2cccnc2)C(=O)O1,0.55%
17,CCc1cc2c(=O)c(-c3ccon3)c(N)oc2cc1OC,5.65% (active)
18,Cc1cc(-c2n[nH]c(=S)n2/N=C/C(Br)=C/c2ccccc2)n[nH]1,4.37%
19,O=C1/C(=C\c2ccc([N+](=O)[O-])cc2)CS(=O)(=O)C/C1=C/c1ccc([N+](=O)[O-])cc1,-4.02%
20,Cc1ccc(O)c(CNc2nc3ccccc3n2C)c1,1.49%
21,COc1ccc(S(=O)(=O)NC(C)C(=O)N2CCCCCC2)cc1 (stereo not drawn),-0.22%
22,CC(=O)c1cccc(-c2cnc3c(NC=O)cc(-c4ccc(N5CCN(C)CC5)cc4)cn23)c1,2.83%
23,COc1ccc(C)cc1S(=O)(=O)N(CC(=O)Nc1cccc([N+](=O)[O-])c1)c1ccc(C)cc1,-1.27%

row,SMILES,activation
1,COCn1c(COc2ccccc2)nc2ccccc21,3.98%
2,Cn1c2ccc(F)cc2c2nnc(NN)nc21,0.75%
3,COc1ccccc1C1=Nc2cccc3cccc(c23)N1,2.12%
4,COCC(C)n1c(SCc2ccc(C(=O)OC)o2)nc2ccccc2c1=O (stereo not drawn),2.22%
5,Cc1ccc(S(=O)(=O)NC(C)C(=O)NCc2ccc(Cl)cc2)cc1 (stereo not drawn),-0.12%
6,CN(C)S(=O)(=O)c1ccc2oc(SCC(=O)Nc3ccccc3F)nc2c1,13.2% (active)
7,CC(=O)Nc1cc(-c2ccc(N3CCN(C)CC3)cc2)cn2c(-c3ccc(F)cc3)cnc12,1.59%
8,Cc1ccc(S(=O)(=O)c2c[nH]c3ccc(Cl)cc3c2=O)cc1,-0.72%
9,COC(=O)Cc1nnn2c1[C@H](C)[C@H](c1ccccc1[N+](=O)[O-])OCC2,1.5%
10,COc1ccc(CC2c3cc(OC)c(OC)cc3CC[N+]2(C)CCC(=O)OCCCCCOC(=O)CC[N+]2(C)CCc3cc(OC)c(OC)cc3C2Cc2ccc(OC)c(OC)c2)cc1OC (stereo not drawn),1.23%
11,CCCCn1nnnc1C(c1cc2ccccc2o1)N(C)Cc1ccc(Cl)c(Cl)c1 (stereo not drawn),1.67%
12,O=C(N[C@H]1CC[C@H](CC(=O)N2CCCCC2)O[C@@H]1CO)c1cccc(F)c1,0.09%
13,CCN(CC)C(=O)c1sc2nc(-c3ccccc3)ccc2c1N,11.2% (active)
14,C=CC(=O)OCCOCCOCCOCCOC(=O)C=C,3.33%
15,O=C(Nc1cccc([N+](=O)[O-])c1)c1ccc2c(c1)OCO2,8.02% (active)
16,CCN(CC)CCNC(=O)c1ccc(NC(=O)c2cc(-c3ccncc3)nc3ccccc23)cc1,1.61%
17,CCN(CC)C(=O)CSc1nnc(-c2cccc(OC)c2)o1,2.98%
18,O=C(C1CCC1)N1CCN(S(=O)(=O)c2ccc([N+](=O)[O-])cc2)CC1,0.6%
19,Cc1ccc(Nc2nc(Cl)c(C=O)s2)cc1,3.07%
20,COc1ccc(-c2cc3ncccc3cn2)cc1,9.76% (active)
21,CN(C)c1nc(=Nc2cccc(Cl)c2)ss1,1.47%
22,O=C(Nc1ccc(F)cc1)c1cc2c(s1)CCCC2,10.8% (active)
23,O=C(NCc1ccccn1)c1cnc2sccn2c1=O,2.95%

row,SMILES,activation
1,C1=C(CCNc2ncnc3c2cnn3-c2ccccc2)CCCC1,14.9% (active)
2,COc1c(O)cc2oc(-c3ccc(O)c(O)c3)cc(=O)c2c1O,12.4% (active)
3,CCOC(=O)Nc1ccc(NC(=O)OCC)cc1,2.67%
4,CCCCCCOC(=O)NCC(O)c1ccccc1 (stereo not drawn),9.46% (active)
5,NS(=O)(=O)c1ccccc1NC(=O)c1c(O)c2ccccc2[nH]c1=O,14.3% (active)
6,O=C(NC1CCCC1)C(=O)c1c[nH]c2ccccc12,6.44% (active)
7,CCOC(=O)c1sc2nc(CSc3ccccc3)[nH]c(=O)c2c1C,0.23%
8,CN(C)C(CNC(=O)c1ccc(OCc2cn3ccccc3n2)cc1)c1ccco1 (stereo not drawn),3.42%
9,COc1ccc(/C(N)=N/OC(=O)Oc2ccccc2)cc1,-0.09%
10,CC(C)(C)c1ccc(NC(=O)NCc2ccco2)cc1,0.6%
11,Cc1ccc(-c2nc3ccc(Cl)cn3c2Cc2ccccc2)cc1,5.49% (active)
12,CC1(C(=O)NS(=O)(=O)C2CC2)CCCN(C(=O)CSc2ccccc2)C1 (stereo not drawn),-0.05%
13,COc1ccc2nc(/N=C(\N)NC(=O)Nc3ccccc3)nc(C)c2c1,-0.04%
14,Cc1noc(C)c1/C=N/Nc1ccc2ccccc2n1,11.4% (active)
15,COc1ccccc1OCC(=O)O/N=C(\N)c1ccccn1,4.97%
16,O=C(O)c1cccc(N=NN2CCCCCC2)c1,13.9% (active)
17,CCCC(=O)N1c2ccc(-c3csc(N)n3)cc2CC1C (stereo not drawn),13.6% (active)
18,O=C(Nc1ccc2nccnc2c1)c1ccco1,6.58% (active)
19,O=C(c1cc(-c2ccccc2O)on1)N1CCCC1,9.74% (active)
20,Cn1sc(=O)c2cc(S(=O)(=O)NC3CC3)ccc21,1.24%
21,Cc1cc(C)c2nc(NC(=O)C3CCCO3)sc2c1 (stereo not drawn),7.97% (active)
22,Cc1ccc(C(=O)Nc2nc3ccc(Cl)cc3s2)o1,7.07% (active)
